Experimental data reported in PMC4674087 (ChemMedChem, 2015).
Converted amounts (≈) assume the structure as drawn. “And” between values parts separate entries of the source, which are not always exact repeats. Identical values can stand only once.

Columns and labels:
[1] = test system: mitochondrial permeability transition pore (mtPTP); assay: Calcium retention capacity; assay type: biochemical, mouse; conditions: for CRC/CRC0: at 1.56 µM, average ±SEM, n≥3
[2] = test system: mitochondrial permeability transition pore (mtPTP); assay: Mitochondrial swelling assay; assay type: biochemical, mouse; conditions: for EC50: read-out: mitochondrial swelling EC50, isolated mouse liver mitochondria
[3] = HeLa cell viability assay; assay type: cell-based, human; conditions: human, HeLa cells, with verapamil (20 µM) or CsH (2 µg/mL)
Summary of the method: (§1)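 HeLa cells are grown in DMEM with 10% FBS at 37 °C and 5% CO2, seeded at 1×10^4 per well, and left to adhere for 6 h. They are then exposed for 24 h to a range of test compound concentrations or 1% DMSO vehicle, with 20 µM verapamil or 2 µg/mL CsH present. Relative viable cell number is read with the CellTiter 96 Aqueous One kit.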

[4] = test system: isolated mouse liver mitochondria; assay: Oxygen consumption of isolated mouse liver mitochondria; assay type: biochemical
[5] = Plasma protein binding, mouse; assay type: in vitro ADME
[6] = Microsomal stability, human liver microsomes; assay type: in vitro ADME
HeLa cells [7] = assay: Oxygen consumption of HeLa cells; assay type: cell-based, human; conditions: CsH present
Summary of the method: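 HeLa monolayers are seeded at 3×10^4 per well in DMEM and cultured for 24 h. Medium is replaced by serum- and antibiotic-free unbuffered DMEM (pH 7.4) containing 2 µg/mL CsH or 20 µM verapamil. Oxygen consumption is measured on a Seahorse XF24 with sequential additions, and protein per well is quantified by BCA afterwards. Results are mean ± SD of a representative experiment, repeated four times.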

Plasma stability, mouse = assay type: in vitro ADME
adenosine A3 = molecular target: T1, adenosine A3 (Homo sapiens, UniProt P0DMS8); assay: Eurofins LeadProfilingScreen panel; assay type: binding; conditions: read-out: inhibition of adenosine A3
T1 sequence (P0DMS8 1-318): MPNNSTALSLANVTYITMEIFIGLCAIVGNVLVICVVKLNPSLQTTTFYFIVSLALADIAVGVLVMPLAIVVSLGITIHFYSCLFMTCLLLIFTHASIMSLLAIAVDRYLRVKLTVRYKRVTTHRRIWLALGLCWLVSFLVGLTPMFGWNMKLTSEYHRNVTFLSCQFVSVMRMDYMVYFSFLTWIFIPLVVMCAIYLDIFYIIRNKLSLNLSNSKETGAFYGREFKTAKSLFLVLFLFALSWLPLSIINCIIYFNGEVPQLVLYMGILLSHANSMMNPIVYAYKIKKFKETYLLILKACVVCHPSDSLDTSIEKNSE

[8] = Plasma protein binding, human; assay type: in vitro ADME
[9] = test system: exon 9 col6a1 morphant zebrafish; assay: Zebrafish ColVI myopathy model, muscle birefringence; assay type: in vivo; conditions: 48 hpf; 5 and 10 µM in fish water, added at 21 hpf; ANOVA p < 0.05
HeLa cells [10] = assay: HeLa cell viability assay; assay type: cell-based, human; conditions: 24 h, CsH or verapamil present
Summary of the method: as §1

[11] = test system: exon 9 col6a1 morphant zebrafish; assay: Zebrafish ColVI myopathy model, motor activity; assay type: in vivo; conditions: 5 and 10 µM in fish water, added at 21 hpf
Plasma stability, human = assay type: in vitro ADME
[12] = test system: other 66 targets in the panel (GPCRs, ion channels, transporters); assay: Eurofins LeadProfilingScreen panel, remaining targets; assay type: binding; conditions: 10 µM
Aqueous solubility = assay type: physicochemical; conditions: PBS
[13] = Microsomal stability, mouse liver microsomes; assay type: in vitro ADME
human mtPTP = assay: CRC of HeLa cells; assay type: cell-based
[14] = molecular target: human norepinephrine transporter (NET) (Homo sapiens, UniProt P23975); assay: Eurofins LeadProfilingScreen panel; assay type: binding; conditions: read-out: inhibition of human norepinephrine transporter (NET)
human norepinephrine transporter (NET), sequence (P23975 whole entry): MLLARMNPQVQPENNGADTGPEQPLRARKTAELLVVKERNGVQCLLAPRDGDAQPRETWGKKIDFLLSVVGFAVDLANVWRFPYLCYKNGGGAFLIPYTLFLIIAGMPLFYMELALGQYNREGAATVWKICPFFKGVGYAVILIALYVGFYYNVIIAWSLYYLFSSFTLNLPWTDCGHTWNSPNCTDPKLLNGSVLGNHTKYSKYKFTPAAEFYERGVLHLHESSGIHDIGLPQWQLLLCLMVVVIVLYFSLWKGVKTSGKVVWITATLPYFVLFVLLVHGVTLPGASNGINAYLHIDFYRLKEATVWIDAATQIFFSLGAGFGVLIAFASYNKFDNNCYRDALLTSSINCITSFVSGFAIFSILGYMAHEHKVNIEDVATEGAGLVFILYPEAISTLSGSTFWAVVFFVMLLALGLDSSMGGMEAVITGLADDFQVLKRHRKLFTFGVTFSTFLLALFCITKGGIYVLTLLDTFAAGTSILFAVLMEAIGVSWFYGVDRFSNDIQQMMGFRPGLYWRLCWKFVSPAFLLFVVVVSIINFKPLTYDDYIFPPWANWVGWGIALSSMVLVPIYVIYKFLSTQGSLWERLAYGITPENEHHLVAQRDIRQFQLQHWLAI

[15] = test system: mitochondrial permeability transition pore (mtPTP); assay: Chemical activation of mtPTP; assay type: biochemical, mouse; conditions: 1.56 µM; 10 µM Ca2+ plus PhAsO, diamide, Cu(OP)2 or NEM
[16] = isolated mouse liver mitochondria

COc1cc(NC(=O)c2cc(-c3cccc(O)c3)on2)cc(OC)c1OC [Compound 1, 5-(3-hydroxyphenyl)-N-(3,4,5-trimethoxyphenyl)isoxazole-3-carboxamide]
CRC/CRC0 [1, 16]: 1.18 −0.06

COc1ccc(-c2cc(C(=O)Nc3cc(Cl)ccc3C)no2)cc1O [Compound 46, N-(5-Chloro-2-methylphenyl)-5-(3-hydroxy-4-methoxyphenyl)isoxazole-3-carboxamide]
EC50 [2]: 0.0076 nM
CC50 at 24 h [3]: > 50 µM
CRC/CRC0 [1, 16]: 10.02±0.34

COc1ccc(-c2cc(C(=O)Nc3cc(Cl)cnc3C)no2)cc1O [Compound 54, N-(5-Chloro-2-methylpyridin-3-yl)-5-(3-hydroxy-4-methoxyphenyl)isoxazole-3-carboxamide]
EC50 [2]: 10 nM
CC50 at 24 h [3]: > 50 µM
CRC/CRC0 [1, 16]: 10.10±1.14 and 10.1 −1.1

Cc1c(Cl)cccc1NC(=O)c1cc(-c2ccc(F)c(O)c2)on1 [Compound 60, N-(3-Chloro-2-methylphenyl)-5-(4-fluoro-3-hydroxyphenyl)isoxazole-3-carboxamide]
respiratory control ratios, FCCP-stimulated and oligomycin-insensitive respiration [4]: No statistically significant differences
fraction unbound [5]: < 0.01
recovery [5]: 0%
half-life [6]: > 60 min
microsomal CLint [6]: < 116 µL/min/mg
FCCP-stimulated and oligomycin-insensitive respiration (HeLa cells [7]): No statistically significant differences
half-life (Plasma stability, mouse): < 30 min
mtPTP opening (swelling) induced by 50 µM Ca2+ load ([2]; 1.56 µM compound): abolished
inhibition at 10 µM (adenosine A3): 51%
fraction unbound [8]: 0.11
recovery [8]: 76%
muscle birefringence (structural muscle defects) [9]: significant recovery of muscle defects
CC50 at 24 h [3]: 39.5 ± 4.65 µM
concentration up to which not cytotoxic (HeLa cells [10]): 12.50 µM
motor function (spontaneous coiling events, touch-evoked response) [11]: dramatic improvement in motor function
half-life (Plasma stability, human): > 120 min
inhibition of the other 66 targets in the panel [12]: ≤ 43%
Aqueous solubility (Aqueous solubility; pH 7.4): 16.1 µM
solubility (Aqueous solubility; pH 7.4, aqueous buffer, Aqueous solubility): 16 µM (≈ 5.55 µg/mL)
half-life [13]: < 15 min
microsomal CLint [13]: > 462 µL/min/mg
CRC after treatment of intact HeLa cells, wash, then permeabilization (human mtPTP; 1.56 µM, 30 min): effective following treatment of intact human cells
CRC ratios of permeabilized HeLa cells (human mtPTP; increasing concentrations of 60): increased CRC ratios
Ca2+ load required for mtPTP opening ([1]; 1.56 µM compound, 20 µM Ca2+ pulses, solvent control 80): ~ 960 nmol (mg protein)^−1
CRC/CRC0 [1, 16]: 12.14±0.55 and 12.1 −0.6
compound-to-solvent CRC ratio reached on augmenting the concentration ([1]; concentration-response, Figure 4D trace a): 15
maximum CRC ratio relative to CsA-treated mitochondria [1, 16]: ~ 3 fold
effect on CRC in combination with 2 µM CsA ([1]; various concentrations of 60 plus 2 µM CsA): synergistic
inhibition at 10 µM [14]: 79%
mtPTP transition from closed to open after chemical activators [15]: prevented

Cc1ccc(Cl)cc1NC(=O)c1cc(-c2ccc(F)c(O)c2)on1 [Compound 63, N-(5-Chloro-2-methylphenyl)-5-(4-fluoro-3-hydroxyphenyl)isoxazole-3-carboxamide]
CRC/CRC0 [1, 16]: 15.21±1.26 and 15.2 −1.3
